14-3-3 Bad PPI = disrupts binding of bovine 14-3-3 zeta to phospho-Bad peptide; P63103; TR-FRET 14-3-3zeta/Dy647-pBad peptide displacement, 1 h; inhibition, % at 21.7 µM; 220,000 tested, 0.71% active; AID 781;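 active = inhibition above about 70%, limit read from the data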
Target sequence (P63103 whole entry, looked up): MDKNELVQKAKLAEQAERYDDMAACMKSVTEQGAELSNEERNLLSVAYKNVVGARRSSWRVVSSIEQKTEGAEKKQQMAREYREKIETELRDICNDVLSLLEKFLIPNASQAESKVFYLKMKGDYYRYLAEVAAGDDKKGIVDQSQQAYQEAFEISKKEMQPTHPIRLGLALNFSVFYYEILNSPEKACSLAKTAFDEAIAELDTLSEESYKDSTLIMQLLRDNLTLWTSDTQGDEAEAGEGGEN
Biofilm kill mix = mixtures killing C. albicans biofilm | C. albicans biofilm persisters + clotrimazole, fluorescence viability; primary screen in compound mixtures of four per well | 120,000 tested, 0.02% active | inhibition, % at 7.6 µM;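 active = inhibition above 30.3% in the primary screen of four-compound pools, then above 30% when the compound was retested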;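 also: compounds exposed to preformed 24 h biofilms for 48 h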
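System: C. albicans CAF4-2 wild-type biofilms; Medium: RPMI/MOPS medium, pH 7.0; Reagent: Clotrimazole, 50 µg/mL; Times: biofilm formation 24 h, compound exposure 48 h, 37 °C; Detection: 2-h Alamar Blue fluorescence, 535/590 nm excitation/emission; Evaluation: percent inhibition of biofilm viability.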
Mcl-1 Bim block = inhibitors of Bim-Mcl-1 interaction, human; Q07820; Bead-based flow cytometry, Bim peptide-Mcl-1 binding; inhibition, % at 10 µM; 190,000 tested, 0.1% active; AID 1009; in the data active = inhibition above about 40%
Target sequence (Q07820 whole entry, looked up): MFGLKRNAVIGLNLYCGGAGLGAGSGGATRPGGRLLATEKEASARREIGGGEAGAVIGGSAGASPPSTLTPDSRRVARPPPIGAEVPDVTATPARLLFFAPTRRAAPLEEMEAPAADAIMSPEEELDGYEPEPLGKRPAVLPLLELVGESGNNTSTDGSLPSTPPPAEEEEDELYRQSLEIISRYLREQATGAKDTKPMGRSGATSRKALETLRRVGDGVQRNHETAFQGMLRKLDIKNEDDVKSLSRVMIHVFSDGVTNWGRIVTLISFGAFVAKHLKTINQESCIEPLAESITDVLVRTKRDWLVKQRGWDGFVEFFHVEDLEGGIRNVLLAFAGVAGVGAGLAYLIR
Mcl1 Noxa PPI = disrupts binding of human Mcl-1 to Noxa peptide; Q07820; AID 1022; TR-FRET Mcl-1/Noxa peptide binding, 2 h; 220,000 tested, 1.5% active; inhibition, % at 21.7 µM;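 active = compounds that cut the protein-peptide binding signal by more than 50% relative to plate controls in a single-dose test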;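 also: His-tagged Mcl-1 with rhodamine Noxa BH3 peptide and terbium anti-His antibody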
Hck-Nef inh = blocks Nef-activated human Hck kinase | P08631 | Recombinant Hck-YEEI plus Nef, Z-Lyte FRET kinase assay | inhibition, % at 20 µM | 220,000 tested, 0.68% active | AID 463187;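 active = Hck-Nef kinase inhibition above about 50%, limit read from the data; inactive = inhibition below that limit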
Mcl1-Bid inh = Mcl-1/Bid interaction inhibition; 220,000 tested, 0.97% active; inhibition, % at 21.7 µM; Q07820; TR-FRET Mcl-1/Bid-Dy647 peptide binding, 1536-well;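 active = compounds that cut the binding signal by more than half at the single screening dose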;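 also: His-tagged Mcl-1 with europium anti-His antibody binding Bid BH3 peptide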
Each line names hits and unclear results; the compound was inactive in the other large screens; [ ] = remark or other dose. A selection: hits, their analogues and other compounds. The true share with any hit is near 3.2%.

O=c1c(Cl)c(O)c2cccc3c4ccccc4n1c23	Mcl1 Noxa PPI 65
Cc1cccc(N2C(=O)c3ccc(C(=O)Nc4c[nH]c(=O)[nH]c4=O)cc3C2=O)c1	none (no result: Mcl-1 Bim block)
CCc1nc(OCCN(CC)CC)c2oc3ccccc3c2n1	14-3-3 Bad PPI 79.7 (no result: Biofilm kill mix)
O=C(COc1ccccc1C(=O)NCc1ccncc1)Nc1ccc(Br)cc1	none
CC(C)(C)c1ccc(C2CC2C(=O)N/N=C\c2ccc[nH]2)cc1 (stereo not drawn)	none
Cc1ccc2c(c1)N(CC(=O)NCc1ccco1)C(=O)C(C(C)C)O2 (stereo not drawn)	none (no result: Mcl-1 Bim block)
O=c1[nH]c(CN2CCN(c3ccccc3)CC2)nc2scc(-c3ccccc3)c12	none
C/C(NCc1cccnc1)=C(\C#N)C(=O)NCc1ccccc1	14-3-3 Bad PPI 71.3 (no result: Biofilm kill mix)
Cn1ncc(N=Cc2c(O)ccc3ccccc23)c1C(=O)Nc1cccc(Cl)c1	Mcl1-Bid inh 55
COc1ccc([N+](=O)[O-])cc1NC(=O)CSc1ncccn1	none
CCOc1ccccc1-c1c2cc(O)c(=O)cc-2oc2cc(O)c(O)cc12	Mcl1 Noxa PPI 59
COc1cc(C2C3=C(Nc4nc(N)[nH]c(=O)c42)c2ccccc2C3=O)ccc1O (stereo not drawn)	Mcl1 Noxa PPI 90.1 (no result: Mcl-1 Bim block)
COc1ccc(N2Cc3cccc(C(=O)O)c3C2=O)cc1	Mcl1 Noxa PPI 78.6 (no result: Biofilm kill mix)
CCN(CC)S(=O)(=O)c1ccc(C(=O)OC2CCCCC2CN(C)C)cc1 (stereo not drawn)	Mcl1-Bid inh 51 (no result: Biofilm kill mix)
CCOc1ccc(CNc2ccc(N3CCCC3)cc2)cc1	Mcl1 Noxa PPI 65.8 (no result: Biofilm kill mix)
CN(C)c1ccc(NC(=O)c2cccc(N3C(=O)C4C5C=CC(C5)C4C3=O)c2)cc1 (stereo not drawn)	Mcl1 Noxa PPI 79.9 (no result: Biofilm kill mix)
COc1ccccc1N1CCN(C(=O)C2CCN(S(=O)(=O)c3ccc(Cl)cc3)CC2)CC1	none (no result: Biofilm kill mix)
CN(C)C=Nc1ccccc1C1C=NNC1=O (stereo not drawn)	none (no result: Mcl-1 Bim block)
CCc1ccc(C(CNC(=O)c2ccc3c(=O)n(-c4ccccc4F)c(=S)[nH]c3c2)N(C)C)cc1 (stereo not drawn)	none
Cc1ccc(/C=C\c2nccc3c2[nH]c2ccccc23)cc1	Hck-Nef inh 59.2
O=C1CC(c2ccc(O)c(O)c2)Oc2c1ccc(O)c2O (stereo not drawn)	Mcl1 Noxa PPI 106.2 (no result: Mcl-1 Bim block)
COC(=O)c1c(C)[nH]c(C(=O)NCc2ccco2)c1C	none
COCCn1c(SCC(=O)NCc2ccc3c(c2)OCO3)nnc1-c1c[nH]c2ccccc12	none (no result: Biofilm kill mix)
Cc1ccc(S(=O)(=O)Nc2nc3ccccc3nc2N2CCN(c3ccccc3F)CC2)cc1	Mcl1 Noxa PPI 51 (no result: Biofilm kill mix)
Cc1nc(SCC(=O)Nc2cc(Cl)ccc2[N+](=O)[O-])nc(C)c1C	Mcl1-Bid inh 95
CN(C)c1ccnc2sc(C(N)=O)c(N)c12	Mcl1-Bid inh 97 (no result: Biofilm kill mix)
COc1ccc(/C=N/NC(=O)c2ccc(CN3C(=O)c4cccc5cccc3c45)cc2)cc1O	Mcl1 Noxa PPI 61.2
CCOC(=O)C1=C(N)OC2=C(C(=O)CC(C)(C)C2)C1c1cc(CSc2nnnn2C)cs1 (stereo not drawn)	none
CSc1cccc(NC(=O)c2c(Cl)cnn2C)c1	none (no result: Biofilm kill mix)
COc1ccc([N+](=O)[O-])cc1NC(=O)CSc1nccc(C)n1	Mcl1 Noxa PPI 57
COc1cc(CN2CCCC(CO)(Cc3cccc(Cl)c3)C2)cc2c1OCO2 (stereo not drawn)	none
CCC(C)n1c(=N)c(C#N)cc2c(=O)n3ccccc3nc21 (stereo not drawn)	none
CNC(=O)NC(=O)C(C)OC(=O)c1ccc(Cl)c(S(=O)(=O)Nc2ccc(F)cc2)c1 (stereo not drawn)	none (no result: Mcl-1 Bim block)
CCCOc1cccc(CN2CCCCC2c2cccnc2)c1 (stereo not drawn)	Mcl1-Bid inh 70 (no result: Biofilm kill mix)
Oc1ccc(NC(=S)N=Nc2c(O)[nH]c3ccc(Br)cc23)cc1	Mcl1 Noxa PPI 57
COc1ccc(OC)c(-c2csc(N(CC3CCCO3)C(=O)Cc3ccccc3)n2)c1 (stereo not drawn)	none
O=C(COc1cccc2c1CCN(Cc1ccc(Br)cc1)C2=O)NCc1ccco1	Mcl1-Bid inh 95.3
COc1cc(NC(=S)N2CCc3ccccc3C2)cc(OC)c1	none
O=C(COC(=O)c1ccc(S(=O)(=O)Nc2ccccc2)cc1)NCCN1C(=O)CSC1=O	none (no result: Biofilm kill mix)
O=C(NCc1ccccc1)C(=O)Nc1nc(C23CC4CC(CC(C4)C2)C3)cs1	Mcl-1 Bim block 83
CS(=O)(=O)C1=NSC2=NC(=O)/C(=C\c3cccn3-c3ccc(Cl)cc3)C(=N)N21	Mcl1 Noxa PPI 92
Cc1cc(C)c(CN2CCN(Cc3ccc(C)o3)C(CCO)C2)c(-n2cccn2)c1 (stereo not drawn)	none
O=C(Nc1nnc(-c2ccco2)s1)C1CCCCC1	Mcl1-Bid inh 55.9 (no result: Biofilm kill mix)
CC1CC(C)CN(S(=O)(=O)c2cccc(C(=O)OCCN3CCCC3=O)c2)C1 (stereo not drawn)	none (no result: Biofilm kill mix)
CC(OC(=O)c1cccc(N2C(=O)c3ccccc3C2=O)c1)C(=O)Nc1ccc(N(C)C)cc1 (stereo not drawn)	Mcl1 Noxa PPI 76.1
O=C1CCC(=O)N1c1ccc(-c2nc3sc4c(c3c(=O)o2)CCC4)cc1	none (no result: Mcl-1 Bim block)
CN(C(=O)COC(=O)c1ccc(=O)n(Cc2ccccc2)n1)c1ccccc1	none
Cc1ccc(Cl)cc1Nc1nc(-c2sc(NC(=O)c3cccc(Cl)c3)nc2C)cs1	14-3-3 Bad PPI 89, Mcl1-Bid inh 61 (no result: Biofilm kill mix)
Cn1cnnc1Sc1ccc(C(F)(F)F)cc1[N+](=O)[O-]	none
Cc1ccccc1Oc1nc(-c2ccccn2)nc2ccccc12	none (no result: Mcl-1 Bim block)
COc1ccc(-n2c(SCc3ccc([N+](=O)[O-])cc3)nnc2-c2ccc(C)cc2)cc1	14-3-3 Bad PPI 91.5[fluorescence artefact?]
O=C(Cn1cnc2scc(-c3ccccc3)c2c1=O)NCc1ccco1	Mcl1 Noxa PPI 51
CN(C(=O)COC(=O)c1ccc2ccccc2n1)C1CCS(=O)(=O)C1 (stereo not drawn)	none
COc1ccc(CCNC(=O)c2ccc3nc(-c4ccco4)c(-c4ccco4)nc3c2)cc1OC	Mcl1 Noxa PPI 99.3 (no result: Biofilm kill mix)
Cc1ccc(S(=O)(=O)N(C)C)cc1NC(=O)C(C)Sc1ccccc1 (stereo not drawn)	none
Cc1ccc2nc3nc(NCC4CCCO4)c(C(=O)NC4CCCCC4)cc3c(=O)n2c1 (stereo not drawn)	Hck-Nef inh 134
N#C/C(=C\c1ccc(-c2ccc(F)cc2)o1)C(=O)Nc1nc(-c2cccs2)cs1	Mcl1 Noxa PPI 56.7
CCOC(=O)c1c(C)[nH]c(C(=O)OCCOc2ccccc2C)c1C	14-3-3 Bad PPI 75[fluorescence artefact?]
CCCCOc1ccc(C(=O)NCCC(=O)NCCCC(=O)OCC)cc1	Mcl1-Bid inh 94.2 (no result: Mcl-1 Bim block)
CCC1C(=O)CC(c2ccc([N+](=O)[O-])cc2)NC1c1ccc([N+](=O)[O-])cc1 (stereo not drawn)	none
COc1ccc(C(=O)Nc2nc3ccc4nc(C)sc4c3s2)cc1	Mcl1 Noxa PPI 52.6 (no result: Biofilm kill mix)
COc1ccc(CCN2C(=O)CC(NC34CC5CC(CC(C5)C3)C4)C2=O)cc1OC (stereo not drawn)	none
CN(C)CCCNCC(=O)Nc1ccccc1N1CCOCC1	Mcl1-Bid inh 61.6 (no result: Biofilm kill mix)
CCC(=O)Nc1nnc(SCc2ccc(F)cc2)s1	none

Screens (PubChem BioAssay)
